Holding throughout (format): functional
Experiment [1] is described as follows: Antioxidant activity assessed as inhibition of nitric oxide free radical production at 100 ug/mL after 150 mins by Griess method relative to control. The method, boiled down: (§1)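 NO generated from sodium nitroprusside (10 mM) in 0.2 M phosphate buffered saline, pH 7.4, with compound at […]. Incubated 150 min at 25 °C. An aliquot was mixed 1:1 with Griess reagent (1% sulfanilamide, 2% H3PO4, 0.1% naphthylethylenediamine dihydrochloride).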
(Griess reagent forms a coloured azo dye with nitrite.)

Experiment [2] has as its system Radical scavenging activity. As to the kind of experiment: Antioxidant activity assessed as inhibition of DPPH free radical production at 50 ug/mL after 30 mins by spectrophotometric analysis relative to control. The method, boiled down:
(§2)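 Test compound in methanol added to 0.004% (w/v) methanolic DPPH at a 1:4 volume ratio. Incubated 30 min at room temperature. Absorbance read against blank at 517 nm.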
On the technique in general: Loss of DPPH colour is used to gauge radical scavenging.

Experiment [3] can be described thus: Antioxidant activity assessed as inhibition of H2O2 radical scavenging activity by spectrophotometric analysis. The method, boiled down:
(§3)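 H2O2 (40 mM) prepared in phosphate buffer, pH 7.4. Compounds at […] in phosphate buffer were added to the H2O2 solution. Absorbance of the mixture was read at 230 nm, and percent H2O2 scavenging was calculated.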

A short description of experiment [4]: Antioxidant activity assessed as inhibition of nitric oxide free radical production at 75 ug/mL after 150 mins by Griess method relative to control. The method, boiled down:
as §1

Experiment [5] relates to Radical scavenging activity. The experiment in a line: Antioxidant activity assessed as inhibition of DPPH free radical production at 100 ug/mL after 30 mins by spectrophotometric analysis relative to control. An outline of the steps: as §2
In experiment [6] the test system is Radical scavenging activity. The experiment in a line: Antioxidant activity assessed as inhibition of DPPH free radical production after 30 mins by spectrophotometric analysis. An outline of the steps: as §2
Experiment [7] in a line: Antioxidant activity assessed as inhibition of nitric oxide free radical production at 50 ug/mL after 150 mins by Griess method relative to control. The method, boiled down: as §1
Experiment [8] in a line: Antioxidant activity assessed as inhibition of H2O2 radical scavenging activity at 50 ug/mL by spectrophotometric analysis relative to control. An outline of the steps:
as §3

A short description of experiment [9]: Antioxidant activity assessed as inhibition of H2O2 radical scavenging activity at 25 ug/mL by spectrophotometric analysis relative to control. The method, boiled down: as §3
Experiment [10] relates to Radical scavenging activity. As to the kind of experiment: Antioxidant activity assessed as inhibition of DPPH free radical production at 75 ug/mL after 30 mins by spectrophotometric analysis relative to control. The method, boiled down: as §2
Experiment [11] in a line: Antioxidant activity assessed as inhibition of nitric oxide free radical production after 150 mins by Griess method. An outline of the steps: as §1
A short description of experiment [12]: Antioxidant activity assessed as inhibition of H2O2 radical scavenging activity at 75 ug/mL by spectrophotometric analysis relative to control. The method, boiled down:
as §3

A short description of experiment [13]: Antioxidant activity assessed as inhibition of nitric oxide free radical production at 25 ug/mL after 150 mins by Griess method relative to control. An outline of the steps:
as §1

Experiment [14] concerns Radical scavenging activity. The experiment in a line: Antioxidant activity assessed as inhibition of DPPH free radical production at 25 ug/mL after 30 mins by spectrophotometric analysis relative to control. An outline of the steps:
as §2

Experiment [15] is described as follows: Antioxidant activity assessed as inhibition of H2O2 radical scavenging activity at 100 ug/mL by spectrophotometric analysis relative to control. The method, boiled down: as §3

SMILES strings stand for the structures. ≈ marks a conversion by molar mass, not a printed value.

Regarding `Cc1c(-c2nnc(-c3ccc([N+](=O)[O-])cc3)o2)sc2ncnc(Nc3ccc(F)cc3F)c12`, the inhibition (usually how much of the control response was suppressed) in [1] is 79%; in experiment [2], 69.5%; in [4], 76.2%; in experiment [5] it was 77.8%; in experiment [7] it was 71.4%; in [8], 58.1%. Also, the inhibition in [9] stood at 54.4%; in experiment [10], 73.9%; in experiment [12], 62.8%; in experiment [13], 63.6%; in experiment [14] it was 64.6%; in experiment [15], 66.2%. Further, the IC50 (usually the concentration that gives 50% inhibition) in [3] came out at 22.98 µg/mL (≈ 49.3 µM); in [6] it was 19.34 µg/mL (≈ 41.5 µM); in experiment [11] it was 19.66 µg/mL (≈ 42.2 µM).

Take `Cc1c(-c2nnc(-c3ccc([N+](=O)[O-])cc3)o2)sc2ncnc(Nc3ccc(F)cc3)c12`: the inhibition in experiment [1] amounted to 73.9%; in experiment [2], 64.5%; in experiment [4], 70.9%; in [5], 72.2%; in experiment [7], 66.8%; in experiment [8], 56.6%. The inhibition worked out at 53.1% in [9]; 68.9% in experiment [10]; 60% in [12]; 62% in experiment [13]; 59.7% in experiment [14]; 64.2% in experiment [15]. For the same compound, the IC50 in experiment [3] was found to be 23.54 µg/mL (≈ 52.5 µM); in [6] it was 20.92 µg/mL (≈ 46.7 µM); in experiment [11] it was 20.14 µg/mL (≈ 44.9 µM).

Take `Cc1c(-c2nnc(-c3ccccc3)o2)sc2ncnc(Nc3ccc(F)cc3F)c12`: the inhibition stood at 85.4% in [1]; 77.4% in experiment [2]; 82.6% in experiment [4]; 83.8% in [5]; 79.5% in [7]; 65.5% in experiment [8]. In addition, the inhibition came out at 63.9% in [9]; 79.6% in experiment [10]; 69% in experiment [12]; 75.2% in experiment [13]; 73.9% in experiment [14]; 72.5% in [15]. For the same compound, the IC50 was 19.57 µg/mL (≈ 46.4 µM) in experiment [3], 16.91 µg/mL (≈ 40.1 µM) in experiment [6] and 16.61 µg/mL (≈ 39.4 µM) in experiment [11].

For the compound `Cc1c(-c2nnc(-c3ccccc3)o2)sc2ncnc(Nc3ccc(F)cc3)c12`, the inhibition in experiment [1] stood at 84.9%; in experiment [2] it was 75.8%; in [4] it was 82.4%; in experiment [5], 83.1%; in experiment [7], 78.1%; in experiment [8], 69.5%. For the same compound, the inhibition in experiment [9] amounted to 66.3%; in experiment [10] it was 78.4%; in experiment [12], 71.7%; in experiment [13], 73.1%; in experiment [14], 72.5%; in experiment [15], 74.2%. Further, the concentration for half-maximal inhibition (IC50) in experiment [3] is 18.85 µg/mL (≈ 46.7 µM); in experiment [6] it was 17.25 µg/mL (≈ 42.8 µM); in experiment [11] it was 17.1 µg/mL (≈ 42.4 µM).

For `Cc1c(-c2nnc(-c3ccccc3)o2)sc2ncnc(Nc3ccc(Cl)cc3)c12`, the inhibition in [1] was 82.9%; in [2], 71.6%; in [4], 77.1%; in experiment [5], 81.3%; in experiment [7] it was 74.8%; in experiment [8], 63.8%. In addition, the inhibition in experiment [9] was 61.1%; in experiment [10] it was 76.8%; in experiment [12], 68.2%; in experiment [13], 71.3%; in experiment [14] it was 69.3%; in experiment [15], 71.6%. Besides, the IC50 stood at 20.47 µg/mL (≈ 48.8 µM) in experiment [3], 18.03 µg/mL (≈ 42.9 µM) in [6] and 17.54 µg/mL (≈ 41.8 µM) in [11].

In the case of `Cc1c(-c2nnc(-c3ccc(Cl)cc3)o2)sc2ncnc(Nc3ccc(F)c(Cl)c3)c12`, the inhibition worked out at 79.5% in [1]; 67.9% in [2]; 74.7% in [4]; 76.6% in [5]; 69.2% in experiment [7]; 64.5% in experiment [8]. Besides, the inhibition is 61.9% in experiment [9]; 71.5% in experiment [10]; 68.2% in experiment [12]; 64.4% in experiment [13]; 63.9% in experiment [14]; 71.9% in experiment [15]. The IC50 in experiment [3] is 20.18 µg/mL (≈ 42.7 µM); in [6], 19.57 µg/mL (≈ 41.4 µM); in experiment [11], 19.41 µg/mL (≈ 41.1 µM).

Regarding `Cc1c(-c2nnc(-c3ccc(Cl)cc3)o2)sc2ncnc(Nc3ccc(F)cc3)c12`, the inhibition in experiment [1] was 83.6%; in experiment [2] it was 74.2%; in experiment [4] it was 79.7%; in [5], 81.9%; in experiment [7], 76.3%; in experiment [8], 67.4%. For the same compound, the inhibition in [9] was determined as 64.1%; in [10], 77.8%; in [12], 69.8%; in experiment [13], 71.8%; in experiment [14], 70.6%; in experiment [15], 72.6%. In addition, the 50% inhibitory concentration (IC50) amounted to 19.49 µg/mL (≈ 44.5 µM) in experiment [3], 17.7 µg/mL (≈ 40.4 µM) in [6] and 17.39 µg/mL (≈ 39.7 µM) in experiment [11].

Turning to `Cc1c(-c2nnc(-c3ccc([N+](=O)[O-])cc3)o2)sc2ncnc(Nc3ccc(F)c(Cl)c3)c12`, the inhibition came out at 64.3% in experiment [1]; 52.9% in [2]; 60% in experiment [4]; 61.9% in experiment [5]; 56.5% in experiment [7]; 47.4% in experiment [8]. Further, the inhibition in experiment [9] was determined as 45%; in experiment [10], 56.6%; in experiment [12], 50.4%; in [13] it was 53.6%; in [14], 48.6%; in [15], 53.6%. For the same compound, the IC50 in experiment [3] amounted to 27.76 µg/mL (≈ 57.5 µM); in [6], 25.69 µg/mL (≈ 53.2 µM); in experiment [11], 23.3 µg/mL (≈ 48.3 µM).

In the case of `Cc1c(-c2nnc(-c3ccc([N+](=O)[O-])cc3)o2)sc2ncnc(Nc3ccc(Cl)cc3)c12`, the inhibition was determined as 72.4% in experiment [1]; 58.2% in experiment [2]; 67.6% in [4]; 67.8% in experiment [5]; 63.5% in experiment [7]; 54% in experiment [8]. In addition, the inhibition amounted to 51.4% in [9]; 61.4% in [10]; 58.1% in experiment [12]; 61% in [13]; 52.7% in experiment [14]; 63.7% in [15]. The IC50 in [3] was 24.33 µg/mL (≈ 52.3 µM); in [6], 23.7 µg/mL (≈ 51 µM); in [11] it was 20.49 µg/mL (≈ 44.1 µM).

Turning to `Cc1c(-c2nnc(-c3ccccc3)o2)sc2ncnc(Nc3ccc(F)c(Cl)c3)c12`, the inhibition in experiment [1] is 82.4%; in [2] it was 72.8%; in experiment [4] it was 78.2%; in experiment [5], 79.2%; in experiment [7] it was 74.1%; in experiment [8] it was 63.5%. The inhibition in experiment [9] came out at 60.3%; in experiment [10], 74.9%; in experiment [12] it was 67.8%; in [13], 72.9%; in experiment [14], 68.5%; in experiment [15], 70.9%. Also, the IC50 in experiment [3] was 20.74 µg/mL (≈ 47.4 µM); in experiment [6], 18.25 µg/mL (≈ 41.7 µM); in experiment [11] it was 17.14 µg/mL (≈ 39.1 µM).

The values are drawn from ChEMBL document CHEMBL2150985, “Synthesis and antioxidant activity of 1,3,4-oxadiazole tagged thieno[2,3-d]pyrimidine derivatives” (Eur J Med Chem, 2012).
